This is an account of results in ChEMBL document CHEMBL4304798, “Iterative Optimization of the Cyclic Peptide SFTI-1 Yields Potent Inhibitors of Neutrophil Proteinase 3” (ACS Med Chem Lett, 2019).

Data set [1] is described as follows: Stability in human serum at 400 uM measured after 2 hrs by RP-HPLC analysis. Type of data set: ADME, cell-free. The essentials: (§1)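 Peptides incubated in human serum at 37 °C and sampled over time. Values are mean ± SEM from three experiments.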
The target of data set [2] is T1, Myeloblastin (Homo sapiens) (UniProt P24158).
T1 sequence (whole entry): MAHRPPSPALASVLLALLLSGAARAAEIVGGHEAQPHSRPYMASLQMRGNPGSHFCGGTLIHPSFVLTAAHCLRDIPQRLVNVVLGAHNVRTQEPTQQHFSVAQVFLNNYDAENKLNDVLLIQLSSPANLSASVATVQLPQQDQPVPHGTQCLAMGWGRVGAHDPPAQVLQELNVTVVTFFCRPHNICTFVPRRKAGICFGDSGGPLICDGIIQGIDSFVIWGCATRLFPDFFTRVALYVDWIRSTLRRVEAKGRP
Put plainly: Competitive inhibition of purified human proteinase 3 at 160 nM using MeOSuc-AAPV-MCA as substrate by fluorescence based assay. The procedure, abridged: (§2)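 Competitive inhibition screen against PR3, with each peptide variant tested at two fixed inhibitor concentrations.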

For data set [3], the target named is T1, Myeloblastin (Homo sapiens). Put plainly: Competitive inhibition of purified human proteinase 3 at 40 nM using MeOSuc-AAPV-MCA as substrate by fluorescence based assay. The essentials:
as §2

Data set [4] addresses T2, Chymase (Homo sapiens, UniProt P23946).
T2 sequence (P23946 whole entry): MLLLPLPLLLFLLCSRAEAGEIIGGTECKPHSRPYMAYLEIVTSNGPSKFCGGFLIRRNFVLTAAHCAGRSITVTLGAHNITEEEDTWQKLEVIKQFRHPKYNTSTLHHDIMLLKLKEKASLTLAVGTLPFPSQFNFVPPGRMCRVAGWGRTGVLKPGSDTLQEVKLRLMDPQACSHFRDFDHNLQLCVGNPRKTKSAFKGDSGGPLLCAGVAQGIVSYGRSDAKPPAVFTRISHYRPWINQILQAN
As to the kind of experiment: Inhibition of recombinant human chymase expressed in Pichia pastoris using NleTDY-pNA as substrate by fluorescence based assay.

The target in data set [5] is Chymotrypsin (Homo sapiens, UniProt Q99895+P17538+P40313+Q6GPI1). As to the kind of experiment: Inhibition of human chymotrypsin using Suc-AAPF-MCA as substrate by fluorescence based assay. It is filed as protein assay.
Data set [6] has as its target Prothrombin (Homo sapiens, UniProt P00734). Put plainly: Inhibition of recombinant human alpha thrombin using Boc-VPR-MCA as substrate by fluorescence based assay.
Data set [7] concerns the target T3, Neutrophil elastase (Homo sapiens, UniProt P08246).
T3 sequence (P08246 whole entry): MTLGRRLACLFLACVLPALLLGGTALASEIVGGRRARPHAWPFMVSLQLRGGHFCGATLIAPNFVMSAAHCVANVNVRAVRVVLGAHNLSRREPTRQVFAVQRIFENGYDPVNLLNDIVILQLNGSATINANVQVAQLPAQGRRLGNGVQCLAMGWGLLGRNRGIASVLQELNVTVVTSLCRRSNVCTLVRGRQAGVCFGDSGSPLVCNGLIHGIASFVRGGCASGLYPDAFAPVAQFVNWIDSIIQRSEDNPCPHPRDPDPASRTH
Put plainly: Inhibition of human neutrophil elastase using MeOSuc-AAPV-MCA as substrate by fluorescence based assay.

For data set [8], the target named is T4, Cathepsin G (Homo sapiens, UniProt P08311).
T4 sequence (P08311 whole entry): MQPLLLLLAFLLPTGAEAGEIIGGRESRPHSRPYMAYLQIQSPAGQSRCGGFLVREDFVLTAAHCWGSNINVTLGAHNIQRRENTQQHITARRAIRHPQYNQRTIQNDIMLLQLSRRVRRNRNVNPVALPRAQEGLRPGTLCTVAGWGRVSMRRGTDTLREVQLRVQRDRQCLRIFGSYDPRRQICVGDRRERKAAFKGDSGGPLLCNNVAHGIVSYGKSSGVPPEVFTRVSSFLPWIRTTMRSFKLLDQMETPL
Put plainly: Inhibition of human Cathepsin G using Suc-AAPF-MCA as substrate by fluorescence based assay.

Data set [9] in a line: Stability in human serum at 400 uM measured after 24 hrs by RP-HPLC analysis. It is filed as ADME, cell-free. Particulars: read-out: Stability. The essentials: as §1
Data set [10] concerns the target T5, Myeloblastin (Homo sapiens, UniProt P24158).
T5 sequence (P24158 whole entry): T1 sequence (whole entry)
As to the kind of experiment: Inhibition of purified human proteinase 3 using MeOSuc-AAPV-MCA as substrate by fluorescence based assay.

Data set [11] has as its target Trypsin (Homo sapiens, UniProt P07477+P07478+P35030). As to the kind of experiment: Inhibition of recombinant human trypsin using Boc-VPR-MCA as substrate by fluorescence based assay. It is filed as protein assay.
Data set [12] has as its target T6, Neutrophil elastase (Homo sapiens) (UniProt P08246).
T6 sequence (whole entry): T3 sequence (P08246 whole entry)
Put plainly: Inhibition of human neutrophil elastase at 2.5 to 40 nM using MeOSuc-AAPV-MCA as substrate by fluorescence based assay.

Active and inactive are the calls of the source. The calls are words filed in the database; no cut-off is given here. Positions of bridges follow the written chain, without caps; N, C: chain ends. Non-standard residues stand in square brackets, D forms with d. Residues, ends and D or L forms follow the SMILES beside them. ξ: configuration not given here. *: point of attachment. ClZ = O=C(OCc1ccccc1Cl)*; ξAbu = CCC(N)C(=O)O

Consider `CC[C@H](C)[C@@H]1NC(=O)[C@@H]2CCCN2C(=O)[C@@H]2CCCN2C(=O)[C@H]([C@@H](C)CC)NC(=O)[C@H](CO)NC(=O)[C@H](CCCCN)NC(=O)[C@H]([C@@H](C)O)NC(=O)[C@@H](NC(=O)[C@H](CCCNC(=N)N)NC(=O)CN)CSSC[C@@H](C(=O)N[C@@H](Cc2ccccc2)C(=O)N2CCC[C@H]2C(=O)N[C@@H](CC(=O)O)C(=O)O)NC1=O`, for which, in data set [1], the Stability result was “Unstable”.
`CCC1NC(=O)[C@H](CC(=O)O)NC(=O)[C@@H]2CSSC[C@H](NC(=O)[C@H]([C@@H](C)CC)NC(=O)[C@@H]3CCCN3C(=O)[C@@H]3CCCN3C(=O)[C@H](CC(=O)O)NC(=O)[C@H](CO)NC1=O)C(=O)N[C@@H](CC(N)=O)C(=O)N1CCC[C@H]1C(=O)N[C@@H](CC(N)=O)C(=O)NCC(=O)N[C@@H]([C@@H](C)O)C(=O)N2` (stereo partly drawn) (HELM PEPTIDE1{C.D.[CCC(N[*:1])C(=O)[*:2]].S.D.P.P.I.C.N.P.N.G.T}$PEPTIDE1,PEPTIDE1,1:R3-9:R3|PEPTIDE1,PEPTIDE1,1:R1-14:R2$$$V2.0): the “inhibition activity (active/inactive)” value in [2] is “Active”.
For `CCC1NC(=O)[C@H](CC(=O)O)NC(=O)[C@@H]2CSSC[C@H](NC(=O)[C@H]([C@@H](C)CC)NC(=O)[C@@H]3CCCN3C(=O)[C@@H]3CCCN3C(=O)[C@H](Cc3ccc(O)cc3)NC(=O)[C@H](CO)NC1=O)C(=O)N[C@@H](CC(N)=O)C(=O)N1CCC[C@H]1C(=O)N[C@@H](CC(N)=O)C(=O)NCC(=O)N[C@@H]([C@@H](C)O)C(=O)N2` (stereo partly drawn) (HELM PEPTIDE1{C.D.[CCC(N[*:1])C(=O)[*:2]].S.Y.P.P.I.C.N.P.N.G.T}$PEPTIDE1,PEPTIDE1,1:R3-9:R3|PEPTIDE1,PEPTIDE1,1:R1-14:R2$$$V2.0), the “inhibition activity (active/inactive)” value in data set [2] is “Active”.
Still for that read-out and setting: for `CCC1NC(=O)[C@H](Cc2ccc(O)cc2)NC(=O)[C@@H]2CSSC[C@H](NC(=O)[C@H]([C@@H](C)CC)NC(=O)[C@@H]3CCCN3C(=O)[C@@H]3CCCN3C(=O)[C@H](CC(=O)O)NC(=O)[C@H](CO)NC1=O)C(=O)N[C@@H](CC(N)=O)C(=O)N1CCC[C@H]1C(=O)N[C@@H](CC(N)=O)C(=O)NCC(=O)N[C@@H]([C@@H](C)O)C(=O)N2` (stereo partly drawn) (HELM PEPTIDE1{C.N.P.N.G.T.C.Y.[CCC(N[*:1])C(=O)[*:2]].S.D.P.P.I}$PEPTIDE1,PEPTIDE1,1:R3-7:R3|PEPTIDE1,PEPTIDE1,1:R1-14:R2$$$V2.0) the value was “Active”.
On the same count and under the same terms, for `CCC1NC(=O)[C@H](Cc2ccc(O)cc2)NC(=O)[C@@H]2CSSC[C@H](NC(=O)[C@H]([C@@H](C)CC)NC(=O)[C@@H]3CCCN3C(=O)[C@@H]3CCCN3C(=O)[C@H](CCC(=O)O)NC(=O)[C@H](CO)NC1=O)C(=O)N[C@@H](CC(N)=O)C(=O)N1CCC[C@H]1C(=O)N[C@@H](CC(N)=O)C(=O)NCC(=O)N[C@@H]([C@@H](C)O)C(=O)N2` (stereo partly drawn) (HELM PEPTIDE1{C.N.P.N.G.T.C.Y.[CCC(N[*:1])C(=O)[*:2]].S.E.P.P.I}$PEPTIDE1,PEPTIDE1,1:R3-7:R3|PEPTIDE1,PEPTIDE1,1:R1-14:R2$$$V2.0) the value was “Active”.
Consider `CCC1NC(=O)[C@H](Cc2ccc(O)cc2)NC(=O)[C@@H]2CSSC[C@H](NC(=O)[C@H]([C@@H](C)CC)NC(=O)[C@@H]3CCCN3C(=O)[C@@H]3CCCN3C(=O)[C@H](Cc3c[nH]c4ccccc34)NC(=O)[C@H](CO)NC1=O)C(=O)N[C@@H](CC(N)=O)C(=O)N1CCC[C@H]1C(=O)N[C@@H](CC(N)=O)C(=O)NCC(=O)N[C@@H]([C@@H](C)O)C(=O)N2` (stereo partly drawn) (HELM PEPTIDE1{C.N.P.N.G.T.C.Y.[CCC(N[*:1])C(=O)[*:2]].S.W.P.P.I}$PEPTIDE1,PEPTIDE1,1:R3-7:R3|PEPTIDE1,PEPTIDE1,1:R1-14:R2$$$V2.0), for which, in data set [3], the inhibition entry was “Active”.
What is called IC50 is the concentration that gives 50% inhibition. A word on the Ki: it is a measure of affinity in units of concentration, obtained from inhibition or displacement. Read a high Ki as a looser hold on the target. Take `CCC1NC(=O)[C@H](Cc2ccc(O)cc2)NC(=O)[C@@H]2CSSC[C@H](NC(=O)[C@H]([C@@H](C)CC)NC(=O)[C@@H]3CCCN3C(=O)[C@@H]3CCCN3C(=O)[C@H](Cc3ccc(O)cc3)NC(=O)[C@H](CO)NC1=O)C(=O)N[C@@H](CC(N)=O)C(=O)N1CCC[C@H]1C(=O)N[C@@H](CC(N)=O)C(=O)NCC(=O)N[C@@H]([C@@H](C)O)C(=O)N2` (stereo partly drawn) (HELM PEPTIDE1{C.N.P.N.G.T.C.Y.[CCC(N[*:1])C(=O)[*:2]].S.Y.P.P.I}$PEPTIDE1,PEPTIDE1,1:R3-7:R3|PEPTIDE1,PEPTIDE1,1:R1-14:R2$$$V2.0): the IC50 in data set [4], in data set [5], in data set [6], in data set [8] and in data set [11] was over 10 µM each time. The inhibition result in data set [3] is “Active”. The Ki in [7] is 3.2 nM; in data set [10] it was 7 nM. In data set [9], the remaining at 24 h, 400 µM is 90 to 95%.
Turning to `CCC1NC(=O)[C@H](Cc2ccc(O)cc2)NC(=O)[C@@H]2CSSC[C@H](NC(=O)[C@H]([C@@H](C)CC)NC(=O)[C@@H]3CCCN3C(=O)[C@@H]3CCCN3C(=O)[C@H](Cc3ccc(O)cc3)NC(=O)[C@H](CO)NC1=O)C(=O)N[C@@H](CC(N)=O)C(=O)N1CCC[C@H]1C(=O)N[C@@H](CC(N)=O)C(=O)NCC(=O)N[C@@H](Cc1ccc(-c3ccccc3)cc1)C(=O)N2` (stereo partly drawn) (HELM PEPTIDE1{[O=C([C@H](Cc1ccc(-c2ccccc2)cc1)N[*:1])[*:2]].C.Y.[CCC(N[*:1])C(=O)[*:2]].S.Y.P.P.I.C.N.P.N.G}$PEPTIDE1,PEPTIDE1,2:R3-10:R3|PEPTIDE1,PEPTIDE1,1:R1-14:R2$$$V2.0), the IC50 in data set [4], in data set [5], in data set [6], in [8] and in data set [11] was over 10 µM each time. The Ki in data set [7] stood at 24 nM; in [10], 17 nM. Further, in data set [9], the remaining at 24 h, 400 µM was in the range of 90 to 95%. The inhibition entry in data set [12] was “Active”.
Turning to `CCCC1NC(=O)[C@H](Cc2ccc(O)cc2)NC(=O)[C@@H]2CSSC[C@H](NC(=O)[C@H]([C@@H](C)CC)NC(=O)[C@@H]3CCCN3C(=O)[C@@H]3CCCN3C(=O)[C@H](Cc3ccc(O)cc3)NC(=O)[C@H](CO)NC1=O)C(=O)N[C@@H](CC(N)=O)C(=O)N1CCC[C@H]1C(=O)N[C@@H](CC(N)=O)C(=O)NCC(=O)N[C@@H](Cc1ccc(-c3ccccc3)cc1)C(=O)N2` (stereo partly drawn) (HELM PEPTIDE1{[O=C([C@H](Cc1ccc(-c2ccccc2)cc1)N[*:1])[*:2]].C.Y.[CCCC(N[*:1])C(=O)[*:2]].S.Y.P.P.I.C.N.P.N.G}$PEPTIDE1,PEPTIDE1,2:R3-10:R3|PEPTIDE1,PEPTIDE1,1:R1-14:R2$$$V2.0), the IC50 in data set [4] is over 10 µM; in data set [6] it was over 10 µM; in data set [8], over 5 µM; in data set [11], over 10 µM. In addition, the Ki was found to be 463 nM in data set [5], 16 nM in data set [7] and 6.1 nM in data set [10]. The remaining at 24 h, 400 µM in data set [9] lay in the range of 90 to 95%.
With `CCC1NC(=O)[C@H](Cc2ccc(O)cc2)NC(=O)[C@@H]2CSSC[C@H](NC(=O)[C@H]([C@@H](C)CC)NC(=O)[C@@H]3CCCN3C(=O)[C@@H]3CCCN3C(=O)[C@H](Cc3ccc(O)cc3)NC(=O)[C@H](CO)NC1=O)C(=O)N[C@@H](CC(N)=O)C(=O)N1CCC[C@H]1C(=O)N[C@@H](CC(N)=O)C(=O)NCC(=O)N[C@@H](CCCCNC(=O)OCc1ccccc1Cl)C(=O)N2` (stereo partly drawn) (cyclo(CNPNGK(ClZ)CY[ξAbu]SYPPI); disulfide 1-7), the inhibition result in data set [12] is “Active”.
